Each structure is given as a SMILES string. Where only a bound is given, the exact number is not on record here.

The results in this text go back to ChEMBL document CHEMBL1134782, “Synthesis of 1-benzyl-3-(5'-hydroxymethyl-2'-furyl)indazole analogues as novel antiplatelet agents” (J Med Chem, 2001).

Assay [1] can be described thus: Inhibition of platelet aggregation induced by Collagen (10 uM). To be noted: in the assay text read “10 ug/mL” for “10 uM”. In kind it is functional. The method in brief:
(§1)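 Platelets were preincubated with test compound at 37 °C for 1 min. Values are mean ± SE from three to six separations. Aspirin served as positive control.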

A short description of assay [2]: Inhibition of platelet aggregation induced by thrombin (0.1 unit/ml). In kind it is functional. Put shortly: as §1
Assay [3] can be described thus: Inhibition of platelet aggregation induced by AA (100 uM). The assay is classed as functional. The method in brief:
as §1

Assay [4] can be described thus: Inhibition of platelet aggregation induced by PAF (2 ng/mL). The assay is classed as functional. The method in brief: as §1
Assay [5] is described as follows: inhibition of platelet aggregation induced by PAF (2 ng/mL). In kind it is functional. The method in brief:
as §1

In assay [6] the target is T1, Soluble guanylate cyclase (Homo sapiens) (UniProt Q02153+O75343+P33402+Q02108). Nature of the assay: […] was determined in the presence of [alpha-32P]GTP at a concentration of 82 uM. The assay is classed as protein-complex assay. Put shortly: (§2)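 Soluble guanylate cyclase source was the supernatant fraction of platelet homogenate. It was incubated with [α-32P]GTP and 82 μM test compound at 37 °C for 10 min. Activity was expressed as pmol cGMP/min/mg protein.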

In assay [7] the target is T2, cGMP-specific 3',5'-cyclic phosphodiesterase (Homo sapiens, UniProt O76074). The experiment in a line: (§3) Inhibition of PDE5 from platelets. The method in brief: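 PDE activity fraction incubated with [3H]cGMP as substrate and a range of test-compound concentrations at 37 °C for 10 min. IBMX served as positive control.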
The target of assay [8] is T1, Soluble guanylate cyclase (Homo sapiens). Nature of the assay: sGC activation was determined in the presence of [alpha-32P]GTP at a concentration of 82 uM. The assay is classed as protein-complex assay. Put shortly:
as §2

Assay [9] is described as follows: Inhibition of platelet aggregation induced by Collagen (10 ug/mL).
In assay [10] the target is T2, cGMP-specific 3',5'-cyclic phosphodiesterase. The assay is described as §3. Put shortly:
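PDE activity fraction incubated with [3H]cGMP as substrate and a range of test-compound concentrations at 37 °C for 10 min. […] IBMX served as positive control.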
The source holds these as a separate data set.

As for `COC(=O)c1ccc(-c2nn(-c3ccccc3)c3ccccc23)o1`, the IC50 (in general, the point on the concentration scale where inhibition reaches its midpoint) in assay [1] is 18.2 µM; in [2], more than 270 µM; in assay [3], 10.6 µM; in assay [4] it was more than 270 µM.

Take `COc1ccc2c(-c3ccc(C(=O)O)o3)nn(Cc3ccccc3)c2c1`: the IC50 is 140 µM in assay [1], more than 270 µM in assay [2], more than 270 µM in assay [5] and 150 µM in assay [3].

As to `CC(=O)Oc1ccccc1C(=O)O` [ASPIRIN], the IC50 is more than 270 µM in [1], more than 270 µM in assay [2], 20 µM in assay [3] and more than 270 µM in assay [4].

Regarding `CCOC(=O)c1ccc(-c2nn(Cc3ccccc3)c3ccccc23)cc1`, the IC50 in assay [1] is 212 µM; in assay [2], 29.3 µM; in [3], 184 µM; in assay [4], 164 µM.

For the compound `Cc1ccc(-c2nn(Cc3ccccc3)c3ccccc23)o1`, the IC50 worked out at 27.5 µM in assay [1]; 39.4 µM in assay [2]; 39.6 µM in assay [5]; 47.3 µM in assay [3]; 22.3 µM in assay [7]. Further, the Activity (pM of cGMP (min)-1 (mg of protein)-1) in assay [6] was determined as 30.9.

In the case of `COc1ccc2c(-c3ccc(CO)o3)nn(Cc3ccccc3)c2c1`, in [8], the Activity (pM of cGMP (min)-1 (mg of protein)-1) worked out at 39.9. Further, the IC50 was 46.7 µM in [1], 168 µM in assay [2], 49.7 µM in [3] and 89.2 µM in assay [4].

On to `OCc1ccc(-c2nn(Cc3ccccc3)c3ccccc23)o1`, for which, in [8], the Activity (pM of cGMP (min)-1 (mg of protein)-1) came out at 44.6. Moreover, the IC50 in [1] was found to be 53.8 µM; in [2], 173 µM; in assay [3], 54.3 µM; in assay [7], 31.9 µM; in [4] it was 87.3 µM.

Regarding `CCN(CC)Cc1ccc(-c2nn(Cc3ccccc3)c3ccccc23)o1`, the Activity (pM of cGMP (min)-1 (mg of protein)-1) in assay [8] was 17.9. Moreover, the IC50 in [1] came to 50.4 µM; in assay [2], 102 µM; in assay [3] it was 55.7 µM; in assay [7] it was 63 µM; in assay [4], 55.9 µM.

Consider `COC(=O)c1ccc(-c2nn(Cc3ccccc3)c3cc(OC)ccc23)o1`, for which the half-inhibitory concentration (IC50) was 157 µM in assay [1], more than 270 µM in assay [2], 92.3 µM in [3] and more than 270 µM in [4].

As for `Cc1ccc2c(-c3ccc(CO)o3)nn(Cc3ccccc3)c2c1`, the Activity (pM of cGMP (min)-1 (mg of protein)-1) in [8] came out at 35.1. Moreover, the IC50 was determined as 45.9 µM in assay [1]; 147 µM in assay [2]; 49.4 µM in [3]; 8.4 µM in [7]; 72 µM in assay [4].

Turning to `COCc1ccc(-c2nn(Cc3ccccc3)c3cc(OC)ccc23)o1`, the IC50 in assay [1] was 115 µM; in [2], 256 µM; in assay [5] it was 177 µM; in assay [3], 108 µM.

On to `COC(=O)c1ccc(-c2nn(Cc3ccccc3)c3cc(C)ccc23)o1`, for which the IC50 in assay [1] is 78.3 µM; in assay [2], more than 270 µM; in assay [3], 64.2 µM; in assay [4], more than 270 µM.

`OCc1ccc(-c2nn(Cc3ccccc3)c3cc4c(cc23)OCO4)o1`: the IC50 in [2] stood at 239 µM; in [9] it was 105 µM; in [3], 96.6 µM; in [4], 164 µM.

For `CCOC(=O)c1cccc(-c2nn(Cc3ccccc3)c3ccccc23)c1`, the IC50 is 144 µM in [1], more than 270 µM in assay [2], more than 270 µM in [5] and 125 µM in assay [3].

Consider `O=C(O)c1ccc(-c2nn(Cc3ccccc3)c3ccccc23)o1`, for which the IC50 in [1] is 75.5 µM; in [2] it was more than 270 µM; in assay [3], 83.7 µM; in assay [4], more than 270 µM.

For the compound `COCc1ccc(-c2nn(Cc3ccccc3)c3cc4c(cc23)OCO4)o1`, the IC50 in [1] was 113 µM; in assay [2], more than 270 µM; in assay [5], 196 µM; in [3] it was 102 µM.

On to `OCc1ccc(-c2nn(-c3ccccc3)c3ccccc23)o1`, for which, in assay [8], the Activity (pM of cGMP (min)-1 (mg of protein)-1) stood at 27.8. The IC50 in [1] came to 13.7 µM; in assay [2], 158 µM; in [3] it was 17.9 µM; in assay [7], 36.3 µM; in assay [4] it was 145 µM.

Turning to `O=C(O)c1ccc(-c2nn(Cc3ccccc3)c3cc(F)ccc23)o1`, the IC50 in assay [1] is 180 µM; in [2], more than 270 µM; in [5], more than 270 µM; in assay [3], 119 µM.

As for `O=C(O)c1cccc(-c2nn(Cc3ccccc3)c3ccccc23)c1`, the IC50 is 148 µM in [1], more than 270 µM in [2], 235 µM in assay [5] and 156 µM in assay [3].

As to `O=C(O)c1ccc(-c2nn(Cc3ccccc3)c3ccccc23)cc1`, the IC50 is 156 µM in [1], more than 270 µM in [2], 179 µM in [5] and 130 µM in assay [3].

On to `COC(=O)c1ccc(-c2nn(Cc3ccccc3)c3cc4c(cc23)OCO4)o1`, for which the concentration for half-maximal inhibition (IC50) in [1] was determined as 168 µM; in assay [2], 260 µM; in assay [5], 254 µM; in [3], 136 µM.

Take `COCc1ccc(-c2nn(Cc3ccccc3)c3ccccc23)o1`: the Activity (pM of cGMP (min)-1 (mg of protein)-1) in assay [8] came to 32. The IC50 was determined as 6.6 µM in [1]; 143 µM in [2]; 8.2 µM in assay [3]; 13.8 µM in assay [7]; 25.5 µM in assay [4].

Consider `COCc1ccc(-c2nn(Cc3ccccc3)c3cc(F)ccc23)o1`, for which the Activity (pM of cGMP (min)-1 (mg of protein)-1) in [8] was 41.8. For the same compound, the IC50 was 64.1 µM in assay [1]; 116 µM in assay [2]; 45.9 µM in assay [3]; 3.9 µM in [7]; 109 µM in assay [4].

Turning to `CC(C)Cn1c(=O)n(C)c(=O)c2[nH]cnc21` [ISOBUTYLMETHYLXANTHINE], in assay [10], the concentration for half-maximal inhibition (IC50) turned out to be 63 µM.

With `O=C(O)c1ccc(-c2nn(Cc3ccccc3)c3cc4c(cc23)OCO4)o1`, the IC50 in assay [1] is 150 µM; in assay [2], more than 270 µM; in assay [5], more than 270 µM; in assay [3] it was 148 µM.

With `COC(=O)c1ccc(-c2nn(Cc3ccccc3)c3ccccc23)o1`, the IC50 in assay [1] is 162 µM; in [2], more than 270 µM; in assay [3], 81.1 µM; in assay [4], more than 270 µM.

Take `O=C(O)c1ccc(-c2nn(-c3ccccc3)c3ccccc23)o1`: the IC50 in assay [1], in [2], in assay [5] and in [3] was more than 270 µM in each case.

Take `OCc1cccc(-c2nn(Cc3ccccc3)c3ccccc23)c1`: the IC50 in assay [1] is 98.1 µM; in assay [2], more than 270 µM; in assay [3] it was 51.3 µM; in [4], 174 µM.

`OCc1ccc(-c2[nH]nc3ccccc23)o1`: the IC50 in assay [1] was more than 270 µM; in [2], more than 270 µM; in assay [5], more than 270 µM; in [3] it was 101 µM.

Regarding `OCc1ccc(-c2nn(Cc3ccccc3)c3cc(F)ccc23)o1`, the Activity (pM of cGMP (min)-1 (mg of protein)-1) in assay [8] was determined as 37.2. Moreover, the IC50 in [1] stood at 25.2 µM; in assay [2] it was 217 µM; in assay [3] it was 21.7 µM; in assay [7], 14 µM; in assay [4] it was 53.4 µM.

For `Cc1ccc2c(-c3ccc(C(=O)O)o3)nn(Cc3ccccc3)c2c1`, the IC50 in [1] was 182 µM; in assay [2] it was more than 270 µM; in assay [5], more than 270 µM; in [3] it was 150 µM.

As for `COCc1ccc(-c2nn(Cc3ccccc3)c3cc(C)ccc23)o1`, the Activity (pM of cGMP (min)-1 (mg of protein)-1) in assay [8] worked out at 22.1. Besides, the IC50 in assay [1] stood at 59.3 µM; in assay [2], 126 µM; in assay [3], 32.4 µM; in assay [4] it was 76.3 µM.

On to `COC(=O)c1ccc(-c2nn(Cc3ccccc3)c3cc(F)ccc23)o1`, for which the IC50 in [2] was more than 270 µM; in assay [9], 101 µM; in assay [3], 94 µM; in assay [4], 149 µM.

For `OCc1ccc(-c2nn(Cc3ccccc3)c3ccccc23)cc1`, the concentration for half-maximal inhibition (IC50) in [1] is 123 µM; in assay [2], 193 µM; in [5], 143 µM; in assay [3], 101 µM.
